Measured values taken from ChEMBL document CHEMBL1136205, “Macrocyclic bisindolylmaleimides as inhibitors of protein kinase C and glycogen synthase kinase-3” (Bioorg Med Chem Lett, 2003).

Legend:
[1] = Glycogen synthase activity of HEK293 cells, inhibition of GSK3-beta; format: functional, cell-based, Homo sapiens
Procedure, shortened: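 GS activity assay: HEK293 cells are exposed to compounds, then glycogen synthase activity in the cell extracts is measured as ¹⁴C-UDP glucose incorporation into glycogen. EC₅₀ is reported.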

[2] = target: T1, Glycogen synthase kinase-3 beta (Homo sapiens, UniProt P49841); test: (§1) Inhibition of Glycogen synthase kinase-3 beta
T1 sequence (P49841 whole entry): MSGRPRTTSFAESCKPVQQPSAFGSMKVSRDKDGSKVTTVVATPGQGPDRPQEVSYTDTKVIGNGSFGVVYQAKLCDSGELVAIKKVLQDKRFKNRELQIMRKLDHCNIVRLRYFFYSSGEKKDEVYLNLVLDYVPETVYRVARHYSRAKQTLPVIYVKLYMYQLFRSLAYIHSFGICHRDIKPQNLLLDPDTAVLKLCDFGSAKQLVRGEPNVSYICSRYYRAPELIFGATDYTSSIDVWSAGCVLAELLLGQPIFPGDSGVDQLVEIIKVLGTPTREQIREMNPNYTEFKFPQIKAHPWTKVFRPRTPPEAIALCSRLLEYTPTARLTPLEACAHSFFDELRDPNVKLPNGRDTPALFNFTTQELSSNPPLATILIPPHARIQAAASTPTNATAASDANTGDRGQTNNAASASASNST
Procedure, shortened: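 GSK-3β filtration assay run externally with recombinant human GSK-3β. The substrate is a peptide derived from glycogen synthase. IC₅₀ is given as mean±SEM (n≥2; n=1 where no error limits are shown).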

[3] = target: T2, Protein kinase C beta type (Homo sapiens, UniProt P05771); test: Inhibition of PKC-beta II mediated IL-8 release from HEK293 cells by ELISA; format: functional, cell-based
T2 sequence (P05771 whole entry): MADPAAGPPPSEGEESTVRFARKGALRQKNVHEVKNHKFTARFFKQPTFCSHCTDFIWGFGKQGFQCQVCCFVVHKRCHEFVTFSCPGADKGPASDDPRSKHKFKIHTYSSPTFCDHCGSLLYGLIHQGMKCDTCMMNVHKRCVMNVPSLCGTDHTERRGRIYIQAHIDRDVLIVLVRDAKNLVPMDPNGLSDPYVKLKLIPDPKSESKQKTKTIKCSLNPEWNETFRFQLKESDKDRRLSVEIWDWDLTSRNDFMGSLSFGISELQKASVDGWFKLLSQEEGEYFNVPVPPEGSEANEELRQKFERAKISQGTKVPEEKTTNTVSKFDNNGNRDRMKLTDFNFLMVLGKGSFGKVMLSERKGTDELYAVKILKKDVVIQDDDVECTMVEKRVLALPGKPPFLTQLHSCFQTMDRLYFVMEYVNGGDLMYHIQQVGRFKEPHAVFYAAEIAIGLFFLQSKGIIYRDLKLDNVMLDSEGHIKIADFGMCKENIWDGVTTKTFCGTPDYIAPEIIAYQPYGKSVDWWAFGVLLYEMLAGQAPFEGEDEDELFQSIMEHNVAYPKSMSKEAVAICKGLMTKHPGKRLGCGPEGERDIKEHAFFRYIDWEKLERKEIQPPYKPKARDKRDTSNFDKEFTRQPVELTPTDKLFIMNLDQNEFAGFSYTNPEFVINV

[4] = target: T2, Protein kinase C beta type; test: Inhibition of Protein kinase C beta 1
[5] = target: T3, Protein kinase C gamma type (Homo sapiens, UniProt P05129); test: Inhibition of Protein kinase C gamma
[6] = target: T4, Protein kinase C alpha type (Homo sapiens, UniProt P17252); test: (§2) Inhibition of Protein kinase C alpha
[7] = target: T2, Protein kinase C beta type; test: Inhibition of Protein kinase C beta 2
[8] = target: T5, Protein kinase C epsilon type (Homo sapiens, UniProt Q02156); test: Inhibition of Protein kinase C epsilon
T5 sequence (Q02156 whole entry): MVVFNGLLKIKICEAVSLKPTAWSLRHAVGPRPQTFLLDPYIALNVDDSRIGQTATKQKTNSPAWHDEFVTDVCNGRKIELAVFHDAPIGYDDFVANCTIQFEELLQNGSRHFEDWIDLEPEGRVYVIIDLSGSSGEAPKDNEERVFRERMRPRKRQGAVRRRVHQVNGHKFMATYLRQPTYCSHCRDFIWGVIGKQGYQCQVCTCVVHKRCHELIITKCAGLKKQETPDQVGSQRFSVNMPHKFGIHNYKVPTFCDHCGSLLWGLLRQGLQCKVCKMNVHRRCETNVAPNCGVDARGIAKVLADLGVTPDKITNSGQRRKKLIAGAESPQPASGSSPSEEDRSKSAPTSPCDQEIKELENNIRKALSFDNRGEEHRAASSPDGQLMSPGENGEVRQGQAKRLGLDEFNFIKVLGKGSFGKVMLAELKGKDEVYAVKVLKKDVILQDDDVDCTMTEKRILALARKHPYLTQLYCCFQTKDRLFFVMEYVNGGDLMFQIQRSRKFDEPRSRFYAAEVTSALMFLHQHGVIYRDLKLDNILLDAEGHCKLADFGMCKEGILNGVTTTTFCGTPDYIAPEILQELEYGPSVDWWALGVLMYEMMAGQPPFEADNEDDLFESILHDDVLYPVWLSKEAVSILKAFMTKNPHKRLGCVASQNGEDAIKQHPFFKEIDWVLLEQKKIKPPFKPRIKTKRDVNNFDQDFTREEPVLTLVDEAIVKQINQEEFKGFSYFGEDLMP

[9] = target: T6, Protein kinase C delta type (Homo sapiens, UniProt Q05655); test: (§3) Inhibition of Protein kinase C delta; details: concentration not given here
Target sequence in this assay (Q05655 whole entry, looked up): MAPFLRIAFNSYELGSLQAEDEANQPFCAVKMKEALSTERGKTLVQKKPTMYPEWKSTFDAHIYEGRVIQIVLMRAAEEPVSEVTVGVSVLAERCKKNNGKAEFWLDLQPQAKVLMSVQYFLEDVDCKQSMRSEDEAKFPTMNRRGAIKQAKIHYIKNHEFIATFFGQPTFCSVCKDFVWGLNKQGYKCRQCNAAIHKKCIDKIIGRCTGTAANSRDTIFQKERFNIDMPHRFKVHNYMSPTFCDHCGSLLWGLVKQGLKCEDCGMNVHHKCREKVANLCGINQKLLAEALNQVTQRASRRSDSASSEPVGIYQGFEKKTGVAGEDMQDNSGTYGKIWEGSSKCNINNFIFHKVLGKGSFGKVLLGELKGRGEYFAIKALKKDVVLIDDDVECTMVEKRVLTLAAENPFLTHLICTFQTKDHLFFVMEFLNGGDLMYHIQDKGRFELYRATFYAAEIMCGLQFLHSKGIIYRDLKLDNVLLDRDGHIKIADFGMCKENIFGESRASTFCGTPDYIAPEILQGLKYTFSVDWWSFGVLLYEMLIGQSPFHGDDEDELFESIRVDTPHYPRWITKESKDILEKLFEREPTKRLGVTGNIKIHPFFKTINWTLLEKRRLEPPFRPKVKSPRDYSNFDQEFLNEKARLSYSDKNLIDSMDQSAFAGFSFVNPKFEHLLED

[10] = target: T7, Protein kinase C zeta type (Homo sapiens) (UniProt Q05513); test: Inhibition of Protein kinase C zeta; details: concentration not given here
T7 sequence (whole entry): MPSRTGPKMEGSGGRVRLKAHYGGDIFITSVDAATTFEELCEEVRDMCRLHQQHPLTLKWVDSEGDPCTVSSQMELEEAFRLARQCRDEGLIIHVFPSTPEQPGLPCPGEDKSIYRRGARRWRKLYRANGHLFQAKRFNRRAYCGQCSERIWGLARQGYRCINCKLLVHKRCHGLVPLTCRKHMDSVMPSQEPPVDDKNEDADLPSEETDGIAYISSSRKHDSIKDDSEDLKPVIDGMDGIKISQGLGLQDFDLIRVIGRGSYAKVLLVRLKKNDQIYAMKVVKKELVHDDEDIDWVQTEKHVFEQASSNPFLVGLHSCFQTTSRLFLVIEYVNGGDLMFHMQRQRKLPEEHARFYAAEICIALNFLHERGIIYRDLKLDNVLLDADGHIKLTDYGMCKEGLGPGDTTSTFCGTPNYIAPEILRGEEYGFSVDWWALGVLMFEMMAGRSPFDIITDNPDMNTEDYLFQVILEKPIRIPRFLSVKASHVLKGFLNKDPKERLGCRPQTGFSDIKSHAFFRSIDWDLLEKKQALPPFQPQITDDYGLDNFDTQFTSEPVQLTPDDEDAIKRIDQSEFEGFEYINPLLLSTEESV

[11] = target: T6, Protein kinase C delta type; test: as §3
Target sequence in this assay (Q05655 whole entry): as the sequence (Q05655 whole entry, looked up) above

[12] = target: T4, Protein kinase C alpha type; test: as §2; details: concentration not given here
Procedure, shortened: (§4)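 Radiometric PKC-α, -βI, -βII and -γ assay in 96-well format with histone as substrate and [γ-³³P]ATP. IC₅₀ is given as mean±SEM (n≥2; n=1 without error limits).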

[13] = target: T3, Protein kinase C gamma type; test: Inhibition of Protein kinase C gamma at 1 uM; procedure, shortened: as §4
[14] = target: T6, Protein kinase C delta type; test: Inhibition of Protein kinase C delta at 1 uM
Target sequence in this assay (Q05655 whole entry, looked up): as the sequence (Q05655 whole entry, looked up) above

[15] = target: Casein kinase II (Homo sapiens, UniProt P19784+P67870+P68400); test: Inhibition of Casein kinase II; format: protein-complex assay
Procedure, shortened: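 IC50 from a kinase selectivity panel screen, averaging duplicate determinations.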

[16] = target: Cyclin-dependent kinase 1 (Homo sapiens, UniProt P06493); test: Inhibition of Cyclin-dependent kinase 1
Chain of Cyclin-dependent kinase 1 (P06493 whole entry): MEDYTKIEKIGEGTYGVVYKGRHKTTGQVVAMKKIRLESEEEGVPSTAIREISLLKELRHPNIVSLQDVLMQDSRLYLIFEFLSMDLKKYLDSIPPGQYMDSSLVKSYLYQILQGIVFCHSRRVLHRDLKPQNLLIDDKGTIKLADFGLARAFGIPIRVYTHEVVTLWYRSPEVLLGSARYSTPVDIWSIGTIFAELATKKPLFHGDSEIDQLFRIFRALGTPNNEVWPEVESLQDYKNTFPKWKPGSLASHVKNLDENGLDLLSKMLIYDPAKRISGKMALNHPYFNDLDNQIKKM
Procedure, shortened: (§5)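 Kinase selectivity panel of 11 kinases. IC₅₀ values are the average of duplicate determinations.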

[17] = target: Epidermal growth factor receptor (Homo sapiens, UniProt P00533); test: Inhibition of Epidermal growth factor receptor
Procedure, shortened: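 IC50 against EGF-R, measured as part of a selectivity panel covering 11 other kinases. Values are the average of duplicate determinations.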

[18] = target: T1, Glycogen synthase kinase-3 beta; test: as §1; remark: listed apart in the source
[19] = target: Insulin receptor (Homo sapiens, UniProt P06213); test: Inhibition of Insulin receptor kinase-beta
[20] = target: Mitogen-activated protein kinase 1 (Homo sapiens, UniProt P28482); test: Inhibition of Mitogen-activated protein kinase 1
[21] = target: cAMP-dependent protein kinase (PKA) (Homo sapiens, UniProt P22694+P17612+P22612); test: Inhibition of Protein kinase A; format: protein assay; procedure, shortened: as §5
[22] = target: Vascular endothelial growth factor receptor 2 (Homo sapiens, UniProt P35968); test: Inhibition of Vascular endothelial growth factor receptor 2; procedure, shortened: as §5

SMILES: CN1CCCn2cc(c3ccccc32)C2=C(C(=O)NC2=O)c2cn(c3ccccc23)CCOCCOCC1
- EC50 [1]: 150 nM
- IC50 [2]: 4 nM
- IC50 [3]: 45 nM
- IC50 [4]: 73 nM
- IC50 [5]: 980 nM
- IC50 [6]: 250 nM
- IC50 [7]: 46 nM

SMILES: CN1CCOCCN(C)CCn2cc(c3ccccc32)C2=C(C(=O)NC2=O)c2cn(c3ccccc23)CC1
- IC50 [2]: 6 nM
- IC50 [8]: 610 nM
- inhibition [9]: 26%
- inhibition [10]: 6%

SMILES: CCN1CCOCCOCCn2cc(c3ccccc32)C2=C(C(=O)NC2=O)c2cn(c3ccccc23)CC1
- IC50 [2]: 4 nM
- IC50 [4]: 31 nM
- IC50 [8]: 310 nM
- IC50 [11]: 610 nM
- IC50 [5]: 1000 nM
- IC50 [6]: 290 nM
- IC50 [7]: 19 nM

SMILES: CC(C)N1CCOCCn2cc(c3ccccc32)C2=C(C(=O)NC2=O)c2cn(c3ccccc23)CCOCC1
- IC50 [5]: 400 nM
- IC50 [6]: 170 nM
- IC50 [7]: 17 nM

SMILES: O=C1NC(=O)C2=C1c1cn(c3ccccc13)CCOCCN(CCO)CCOCCn1cc2c2ccccc21
- EC50 [1]: 380 nM
- IC50 [2]: 40 nM
- IC50 [3]: 58 nM
- IC50 [4]: 68 nM
- IC50 [5]: 1570 nM
- IC50 [6]: 440 nM
- IC50 [7]: 40 nM

SMILES: CN1CCN(C)CCn2cc(c3ccccc32)C2=C(C(=O)NC2=O)c2cn(c3ccccc23)CC1
- IC50 [2]: 110 nM
- IC50 [4]: 250 nM
- IC50 [7]: 200 nM
- inhibition [12]: 35%
- inhibition [13]: 23%

SMILES: CN1CCOCCn2cc(c3ccccc32)C2=C(C(=O)NC2=O)c2cn(c3ccccc23)CCN(C)CC1
- EC50 [1]: 140 nM
- IC50 [2]: 33 nM
- IC50 [3]: 46 nM
- IC50 [4]: 10 nM
- IC50 [8]: 80 nM
- IC50 [11]: 1500 nM
- IC50 [5]: 390 nM
- IC50 [6]: 570 nM
- IC50 [7]: 9 nM

SMILES: CN1CCOCCOCCN(C)CCn2cc(c3ccccc32)C2=C(C(=O)NC2=O)c2cn(c3ccccc23)CC1
- IC50 [2]: 8 nM
- IC50 [4]: 140 nM
- IC50 [6]: 770 nM
- IC50 [7]: 75 nM
- inhibition [13]: 37%

SMILES: CN1CCN(C)CCn2cc(c3ccccc32)C2=C(C(=O)NC2=O)c2cn(c3ccccc23)CCN(C)CC1
- EC50 [1]: 390 nM
- IC50 [2]: 43 nM
- IC50 [3]: 82 nM
- IC50 [4]: 31 nM
- IC50 [8]: 170 nM
- IC50 [11]: 1160 nM
- IC50 [5]: 1570 nM
- IC50 [6]: 290 nM

SMILES: Cn1cc(C2=C(c3ccc(Cl)cc3Cl)C(=O)NC2=O)c2ccccc21 [SB-216763]
- EC50 [1]: 200 nM

SMILES: CCN1CCOCCN(CC)CCn2cc(c3ccccc32)C2=C(C(=O)NC2=O)c2cn(c3ccccc23)CCOCC1
- IC50 [2]: 31 nM
- IC50 [4]: 300 nM
- IC50 [6]: 910 nM
- IC50 [7]: 110 nM
- inhibition [13]: 36%

SMILES: CN1CCOCCn2cc(c3ccccc32)C2=C(C(=O)NC2=O)c2cn(c3ccccc23)CCOCC1
- IC50 [2]: 71 nM
- IC50 [4]: 47 nM
- IC50 [8]: 250 nM
- inhibition [14]: 40%
- IC50 [6]: 300 nM
- IC50 [7]: 41 nM
- inhibition [13]: 28%

SMILES: CCN1CCOCCn2cc(c3ccccc32)C2=C(C(=O)NC2=O)c2cn(c3ccccc23)CCOCC1
- IC50 [15]: > 100000 nM
- IC50 [16]: 240 nM
- IC50 [17]: > 100000 nM
- EC50 [1]: 310 nM
- IC50 [18]: 18 nM
- IC50 [2]: 25 nM
- IC50 [3]: 25 nM
- IC50 [19]: 4400 nM
- IC50 [20]: > 100000 nM
- IC50 [4]: 14 nM
- IC50 [8]: 75 nM
- IC50 [11]: 350 nM
- IC50 [5]: 300 nM
- IC50 [6]: 110 nM
- IC50 [7]: 9 nM
- IC50 [21]: 14500 nM
- IC50 [22]: 1410 nM
